The text below walks through data of PubChem BioAssay AID1296 (Columbia University Molecular Screening Center, 2008).

SMILES strings stand for the structures. The campaign covered roughly 130,000 compounds. About 1,000 (0.77%) were called active. Roughly 1% stayed inconclusive and do not appear here.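 Rule for the calls: active = activation at 2 µM above a set limit, confirmed on inspection of the cell images; inconclusive = above the set limit but not confirmed on image inspection; inactive = the rest.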 Many of the other results were omitted from the sample, so actives are more common in it than they were.

A short description of this experiment: insulin gene promoter stimulation in islet cells – imaging, TRM-6 cells (human fetal islet line), eGFP reporter, cell count, primary screen (AID 1296;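 for activation: share of cells whose green reporter signal exceeds an intensity cutoff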;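 for normalized cell count: cells counted after 48 h compound exposure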). The settings on record: at 2 µM; activation: stronger effect = higher value; normalized cell count: measured here: cell count (toxicity). An outline of the steps: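 Test system: TRM-6 insulin promoter–eGFP reporter cells / Quantity: 1,000 cells per well / Reagent: tamoxifen inducer, 0.75 µM, in seeding medium / Compound dosing: 2 µM final, single concentration / Schedule: overnight tamoxifen, then two-day compound incubation at 37 °C / Measured by: automated fluorescence imaging of paraformaldehyde-fixed, Hoechst-counterstained cells, green channel / Read-out: percent activation from GFP-positive cell fraction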
In the case of `CC(=O)c1c(O)n(C2CCCCCC2)c(=O)[nH]c1=O`, the activation was 146% (active) and the normalized cell count is 160%.
In the case of `O=[N+]([O-])c1ccc(C2C3C(c4ccccc4)=NC4(CCCCC4)N32)cc1` (stereo not given), the activation is -4.54% (inactive) and the normalized cell count was 112%.
Turning to `CCOC(=O)c1c(-c2ccccc2)oc2ccc(OC(=O)N(C)C)cc12`, the activation is -72.7% (inactive) and the normalized cell count was found to be 171%.
For `Cc1ccc(N2C(=O)NC(=O)C(CCc3ccncc3)(Cc3cccc(Cl)c3Cl)C2=O)cc1` (stereo not given), the activation was 169% (inactive) and the normalized cell count was 113%.
For `CC1=CC(=Cc2sc3ccccc3[n+]2C)C=C(C)O1` the same measures were 456% (active) and 88.8%.
The corresponding values for `CCOCCc1c(O)[nH]c(=S)[nH]c1=O` are 0% (inactive) and 137%.
For the compound `CC(=O)c1c(C)n(C(C)C)c2ccc(O)cc12`, the activation is 269% (inactive) and the normalized cell count was found to be 65.5%.
On to `O=C(CN1CCCC1=O)NCCc1ccccc1`, for which the activation was -2.56% (inactive) and the normalized cell count is 176%.
The corresponding values for `CC[N+]1(C)CCCC(OC(=O)C(O)(c2ccccc2)c2ccccc2)C1` (stereo not given) are 295% (active) and 82%.
The corresponding values for `C[N+]1(C)CCOC(O)(c2ccc(-c3ccc(C4(O)C[N+](C)(C)CCO4)cc3)cc2)C1` (stereo not given) are -9.52% (inactive) and 86.4%.
For `O=C(COc1ccc2ccccc2c1)N1CCN(Cc2ccncc2)CC1` the same measures were 1.82% (inactive) and 106%.
With `CC(=O)c1ccc(OC(NC(=O)Cc2ccccc2)C(Cl)(Cl)Cl)cc1` (stereo not given), the activation is 6.45% (inactive) and the normalized cell count is 137%.
The corresponding values for `O=C(COC(=O)c1ccccc1)Nc1ccc(Cl)cc1C(=O)c1ccccc1` are -3.33% (inactive) and 106%.
For `COC(=O)CN1C(=O)C2(C(C(=O)OC)=C(N)Oc3ccccc32)C2=C1CC(C)(C)CC2=O` (stereo not given) the same measures were -6.67% (inactive) and 84.7%.
Turning to `Cc1nn(Cc2ccccc2Cl)c(Cl)c1C(=O)OC(C(=O)NC(N)=O)C(C)C` (stereo not given), the activation was 6.67% (inactive) and the normalized cell count is 71.1%.
